Source: ChEMBL document CHEMBL4354876, “A Selective Modulator of Peroxisome Proliferator-Activated Receptor γ with an Unprecedented Binding Mode” (J Med Chem, 2020)
Active and inactive are the calls of the source. The rule behind the calls is not given here.

Key:
[1] = target: T1, Bile acid receptor (Homo sapiens) (UniProt Q96RI1); test: Agonist activity at FXR (unknown origin) at 10 uM
T1 sequence (whole entry): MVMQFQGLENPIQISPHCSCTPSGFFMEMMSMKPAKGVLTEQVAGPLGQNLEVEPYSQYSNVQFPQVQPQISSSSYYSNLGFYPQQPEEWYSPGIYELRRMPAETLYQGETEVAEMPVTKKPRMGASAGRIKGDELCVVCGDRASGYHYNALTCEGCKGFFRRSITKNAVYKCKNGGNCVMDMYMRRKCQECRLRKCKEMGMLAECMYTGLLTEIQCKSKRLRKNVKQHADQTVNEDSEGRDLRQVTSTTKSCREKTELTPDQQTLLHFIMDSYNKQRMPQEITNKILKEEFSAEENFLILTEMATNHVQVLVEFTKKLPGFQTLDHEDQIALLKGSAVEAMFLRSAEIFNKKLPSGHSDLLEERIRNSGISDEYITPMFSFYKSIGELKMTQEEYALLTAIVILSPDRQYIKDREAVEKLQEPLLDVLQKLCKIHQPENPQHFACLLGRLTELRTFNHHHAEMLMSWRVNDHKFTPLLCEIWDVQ

[2] = target: Retinoid X receptor (Homo sapiens) (UniProt P28702+P48443+P19793); test: Agonist activity at RXR (unknown origin) at 10 uM; format: protein assay
[3] = target: T2, Peroxisome proliferator-activated receptor delta (Homo sapiens, UniProt Q03181); test: Partial agonist activity at Gal4-fused PPARdelta LBD (unknown origin) expressed in HEK293T cells after 14 to 16 hrs by dual-Glo luciferase assay; format: cell-based
T2 sequence (Q03181 whole entry): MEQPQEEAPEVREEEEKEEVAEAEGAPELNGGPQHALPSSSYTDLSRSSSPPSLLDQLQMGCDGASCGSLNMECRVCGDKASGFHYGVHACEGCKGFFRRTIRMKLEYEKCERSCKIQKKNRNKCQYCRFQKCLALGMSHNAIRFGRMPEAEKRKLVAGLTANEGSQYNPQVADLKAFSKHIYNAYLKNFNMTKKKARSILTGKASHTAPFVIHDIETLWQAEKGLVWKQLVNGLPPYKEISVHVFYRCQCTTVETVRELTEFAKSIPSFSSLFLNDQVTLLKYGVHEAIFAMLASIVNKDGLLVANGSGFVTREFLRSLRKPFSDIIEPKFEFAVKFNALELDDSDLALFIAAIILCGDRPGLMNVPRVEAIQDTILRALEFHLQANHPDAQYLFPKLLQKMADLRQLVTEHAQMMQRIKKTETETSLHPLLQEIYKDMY
Procedure, shortened: (§1)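 Gal4 hybrid reporter assay in transiently transfected HEK293T cells. Constructs fuse the yeast Gal4 DNA-binding domain to the human receptor LBD. Firefly luciferase is the reporter. Constitutive renilla luciferase monitors transfection efficiency and toxicity. EC50 and maximal relative activation are reported as mean±S.E.M., n≥3.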

[4] = Partial agonist activity at recombinant PPARgamma LBD/N-terminal GFP-fused RXRalpha mutant LBD (unknown origin) assessed as increase in biotinylated-CBP peptide recruitment measured after 2 hrs by HTRF assay; set-up: species or system Homo sapiens
Procedure, shortened: (§2)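 Cell-free HTRF assay of coactivator peptide recruitment (CBP or SRC-1) to the recombinant PPARγ:RXRα heterodimer.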

[5] = target: T3, Peroxisome proliferator-activated receptor gamma (Homo sapiens, UniProt P37231); test: Selective modulation of PPARgamma in human HepG2 cells assessed as induction of ANGPTL4 mRNA expression at 1 uM measured after 12 hrs by qPCR analysis; format: cell-based; settings: hepg2, 12 h
T3 sequence (P37231 whole entry): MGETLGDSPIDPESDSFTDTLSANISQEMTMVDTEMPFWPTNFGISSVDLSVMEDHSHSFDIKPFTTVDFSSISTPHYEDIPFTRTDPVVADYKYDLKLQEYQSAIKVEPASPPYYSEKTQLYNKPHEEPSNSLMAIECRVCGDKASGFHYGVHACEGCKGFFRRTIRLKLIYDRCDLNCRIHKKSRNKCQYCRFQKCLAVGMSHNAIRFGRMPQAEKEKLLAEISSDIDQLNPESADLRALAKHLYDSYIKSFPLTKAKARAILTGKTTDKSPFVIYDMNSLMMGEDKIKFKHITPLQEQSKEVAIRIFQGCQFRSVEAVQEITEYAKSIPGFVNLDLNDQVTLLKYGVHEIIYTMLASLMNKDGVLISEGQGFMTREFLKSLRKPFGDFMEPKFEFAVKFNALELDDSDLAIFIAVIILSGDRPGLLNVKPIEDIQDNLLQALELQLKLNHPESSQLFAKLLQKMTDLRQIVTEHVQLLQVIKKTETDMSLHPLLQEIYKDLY
Procedure, shortened: (§3)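 HepG2 cells were incubated with test compound at 1 µM. mRNA of the PPARγ target genes adiponectin and ANGPTL4 was quantified. Mean±S.E.M., n≥3.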

[6] = target: T4, Peroxisome proliferator-activated receptor gamma (Homo sapiens) (UniProt P37231); test: Selective modulation of PPARgamma in human HepG2 cells assessed as induction of adiponectin mRNA expression at 1 uM measured after 12 hrs by qPCR analysis; format: cell-based; procedure, shortened: as §3
T4 sequence (whole entry): T3 sequence (P37231 whole entry)

[7] = target: T5, Peroxisome proliferator-activated receptor alpha (Homo sapiens, UniProt Q07869); test: Partial agonist activity at Gal4-fused PPARalpha LBD (unknown origin) expressed in HEK293T cells after 14 to 16 hrs by dual-Glo luciferase assay; format: cell-based; procedure, shortened: as §1
T5 sequence (Q07869 whole entry): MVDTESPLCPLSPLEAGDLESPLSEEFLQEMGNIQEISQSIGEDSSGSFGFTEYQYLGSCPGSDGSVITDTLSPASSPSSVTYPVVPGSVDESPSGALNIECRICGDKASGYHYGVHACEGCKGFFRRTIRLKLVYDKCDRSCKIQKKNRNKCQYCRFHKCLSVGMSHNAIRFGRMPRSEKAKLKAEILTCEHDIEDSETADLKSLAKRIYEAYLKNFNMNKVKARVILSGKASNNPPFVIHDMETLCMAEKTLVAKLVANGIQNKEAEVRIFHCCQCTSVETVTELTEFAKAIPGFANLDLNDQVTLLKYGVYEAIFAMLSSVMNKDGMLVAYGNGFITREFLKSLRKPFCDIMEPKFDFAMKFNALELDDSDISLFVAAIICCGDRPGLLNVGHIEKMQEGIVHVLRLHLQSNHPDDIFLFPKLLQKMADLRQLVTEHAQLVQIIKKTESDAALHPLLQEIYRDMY

[8] = target: Liver X receptor (Homo sapiens) (UniProt Q13133+P55055); test: Agonist activity at LXR (unknown origin) at 10 uM; format: protein assay
NHDF [9] = test: (§4) Induction of adipogenesis in NHDF assessed as reduction in fibroblast differentiation into matured adipocytes at 0.2 to 20 uM administered on day 3 of differentiation 1 and day 5 of differentiation 2 followed by media refreshment at 2 days interval up to 13 days and measured on day 14 by Oil red O staining based light microscopic analysis; format: cell-based; settings: human
Procedure, shortened: (§5)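 Primary human fibroblasts (NHDF) were differentiated to mature adipocytes and treated with ligand or DMSO; the test compound was used at 0.2, 2 and 20 µM and the reference at 2 µM. Lipid accumulation was read by Oil Red O staining, with four replicates.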

[10] = target: T6, Peroxisome proliferator-activated receptor delta (Homo sapiens) (UniProt Q03181); test: Partial agonist activity at Gal4-fused PPARdelta LBD (unknown origin) expressed in HEK293T cells after 14 to 16 hrs by dual-Glo luciferase assay relative to L165041; format: cell-based; procedure, shortened: as §1
T6 sequence (whole entry): T2 sequence (Q03181 whole entry)

[11] = Partial agonist activity at recombinant PPARgamma LBD/N-terminal GFP-fused RXRalpha mutant LBD (unknown origin) assessed as increase in biotinylated-SRC1 peptide recruitment measured after 2 hrs by HTRF assay; set-up: species or system Homo sapiens; procedure, shortened: as §2
[12] = target: T3, Peroxisome proliferator-activated receptor gamma; test: Partial agonist activity at Gal4-fused PPARgamma LBD (unknown origin) expressed in HEK293T cells after 14 to 16 hrs by dual-Glo luciferase assay; format: cell-based; procedure, shortened: as §1
[13] = target: Retinoic acid receptor (Homo sapiens) (UniProt P13631+P10826+P10276); test: Agonist activity at RAR (unknown origin) at 10 uM; format: protein assay
[14] = target: T7, Peroxisome proliferator-activated receptor alpha (Homo sapiens) (UniProt Q07869); test: Partial agonist activity at Gal4-fused PPARalpha LBD (unknown origin) expressed in HEK293T cells after 14 to 16 hrs by dual-Glo luciferase assay relative to GW7647; format: cell-based; procedure, shortened: as §1
T7 sequence (whole entry): T5 sequence (Q07869 whole entry)

[15] = target: T3, Peroxisome proliferator-activated receptor gamma; test: Partial agonist activity at recombinant N-terminal GFP-fused PPARgamma LBD (unknown origin) assessed as increase in biotinylated-SRC1 peptide recruitment measured after 2 hrs by HTRF assay
[16] = Stability in Sprague-Dawley rat liver microsomes assessed as parent compound remaining at 10 uM after 60 mins by HPLC analysis; format: ADME, Microsome; settings: read-out: Stability
Procedure, shortened: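 Incubation with rat liver microsomes, measuring compound remaining after 60 minutes.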

[17] = target: T3, Peroxisome proliferator-activated receptor gamma; test: Partial agonist activity at recombinant N-terminal GFP-fused PPARgamma LBD (unknown origin) assessed as increase in biotinylated-CBP peptide recruitment measured after 2 hrs by HTRF assay
Procedure, shortened: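 Cell-free HTRF assay of CBP coactivator recruitment to recombinant PPARγ protein.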

[18] = target: T4, Peroxisome proliferator-activated receptor gamma (Homo sapiens); test: Partial agonist activity at Gal4-fused PPARgamma LBD (unknown origin) expressed in HEK293T cells after 14 to 16 hrs by dual-Glo luciferase assay relative to pioglitazone; format: cell-based; procedure, shortened: as §1
NHDF [19] = test: as §4, with “2” for “0.2 to 20”; format: cell-based; settings: human; procedure, shortened: as §5

Retinoid X receptor (Homo sapiens), sequence (P19793 whole entry, looked up, the tested form may be a part): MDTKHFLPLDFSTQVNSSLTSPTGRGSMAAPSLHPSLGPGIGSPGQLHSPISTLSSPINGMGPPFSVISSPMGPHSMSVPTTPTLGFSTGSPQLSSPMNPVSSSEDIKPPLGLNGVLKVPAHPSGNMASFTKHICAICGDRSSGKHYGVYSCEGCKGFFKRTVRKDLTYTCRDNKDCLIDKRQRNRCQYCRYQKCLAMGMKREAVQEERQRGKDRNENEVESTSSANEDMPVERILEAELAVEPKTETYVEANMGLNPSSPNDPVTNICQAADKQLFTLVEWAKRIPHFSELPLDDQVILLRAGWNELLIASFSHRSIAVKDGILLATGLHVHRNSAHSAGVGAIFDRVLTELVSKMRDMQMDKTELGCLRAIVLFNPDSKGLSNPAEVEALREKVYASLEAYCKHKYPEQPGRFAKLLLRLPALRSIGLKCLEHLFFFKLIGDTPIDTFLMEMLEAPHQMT
Retinoid X receptor (Homo sapiens), sequence (P28702 whole entry, looked up, the tested form may be a part): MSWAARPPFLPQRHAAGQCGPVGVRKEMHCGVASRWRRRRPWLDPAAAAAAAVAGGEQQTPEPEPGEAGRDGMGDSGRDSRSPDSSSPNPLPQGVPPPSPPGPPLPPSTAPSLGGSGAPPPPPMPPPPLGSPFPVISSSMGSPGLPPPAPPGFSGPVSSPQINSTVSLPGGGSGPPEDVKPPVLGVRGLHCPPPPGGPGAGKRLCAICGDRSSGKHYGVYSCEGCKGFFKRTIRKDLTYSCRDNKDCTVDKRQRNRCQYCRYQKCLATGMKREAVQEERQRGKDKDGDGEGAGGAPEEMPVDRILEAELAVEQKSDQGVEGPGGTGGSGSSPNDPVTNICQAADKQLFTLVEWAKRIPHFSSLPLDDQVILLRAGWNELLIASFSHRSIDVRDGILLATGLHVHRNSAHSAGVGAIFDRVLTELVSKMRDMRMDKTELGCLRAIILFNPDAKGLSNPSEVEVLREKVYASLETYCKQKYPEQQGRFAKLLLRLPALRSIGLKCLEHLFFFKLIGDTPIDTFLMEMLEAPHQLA
Retinoid X receptor (Homo sapiens), sequence (P48443 whole entry, looked up, the tested form may be a part): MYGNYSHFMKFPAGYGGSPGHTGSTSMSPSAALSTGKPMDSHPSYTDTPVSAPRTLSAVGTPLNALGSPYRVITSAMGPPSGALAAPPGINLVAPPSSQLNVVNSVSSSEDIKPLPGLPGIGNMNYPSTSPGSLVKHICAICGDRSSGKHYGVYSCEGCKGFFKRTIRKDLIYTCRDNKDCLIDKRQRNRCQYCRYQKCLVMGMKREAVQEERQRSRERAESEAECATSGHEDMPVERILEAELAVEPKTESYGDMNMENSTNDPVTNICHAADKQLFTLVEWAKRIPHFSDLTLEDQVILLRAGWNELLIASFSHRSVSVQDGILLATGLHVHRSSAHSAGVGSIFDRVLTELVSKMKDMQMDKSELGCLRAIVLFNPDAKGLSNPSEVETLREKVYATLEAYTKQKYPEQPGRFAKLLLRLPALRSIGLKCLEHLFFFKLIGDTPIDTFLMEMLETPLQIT
Retinoic acid receptor (Homo sapiens), sequence (P10276 whole entry, looked up, the tested form may be a part): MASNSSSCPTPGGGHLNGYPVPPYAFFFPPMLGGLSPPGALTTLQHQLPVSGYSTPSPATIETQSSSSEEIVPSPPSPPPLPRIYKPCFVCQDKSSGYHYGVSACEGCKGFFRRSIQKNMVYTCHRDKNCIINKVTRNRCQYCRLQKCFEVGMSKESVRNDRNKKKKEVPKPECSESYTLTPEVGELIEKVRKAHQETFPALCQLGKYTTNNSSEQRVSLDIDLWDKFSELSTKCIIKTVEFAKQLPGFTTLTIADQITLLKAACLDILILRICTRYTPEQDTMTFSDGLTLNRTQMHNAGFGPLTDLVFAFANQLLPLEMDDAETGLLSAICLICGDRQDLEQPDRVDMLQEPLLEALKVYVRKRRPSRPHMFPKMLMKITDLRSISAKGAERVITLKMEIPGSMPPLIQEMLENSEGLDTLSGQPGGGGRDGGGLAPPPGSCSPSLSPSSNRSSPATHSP
Retinoic acid receptor (Homo sapiens), sequence (P10826 whole entry, looked up, the tested form may be a part): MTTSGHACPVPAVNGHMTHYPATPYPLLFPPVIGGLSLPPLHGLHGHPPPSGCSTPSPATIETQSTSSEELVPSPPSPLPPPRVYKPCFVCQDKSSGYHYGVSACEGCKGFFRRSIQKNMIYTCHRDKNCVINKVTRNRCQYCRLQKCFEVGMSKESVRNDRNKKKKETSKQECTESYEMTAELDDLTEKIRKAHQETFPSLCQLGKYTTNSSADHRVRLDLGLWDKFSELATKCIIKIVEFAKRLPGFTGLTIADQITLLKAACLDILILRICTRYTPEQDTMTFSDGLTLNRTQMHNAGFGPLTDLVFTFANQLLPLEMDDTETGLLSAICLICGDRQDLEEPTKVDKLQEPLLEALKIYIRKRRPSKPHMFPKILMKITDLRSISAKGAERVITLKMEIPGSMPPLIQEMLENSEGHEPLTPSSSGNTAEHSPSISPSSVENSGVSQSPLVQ
Retinoic acid receptor (Homo sapiens), sequence (P13631 whole entry, looked up, the tested form may be a part): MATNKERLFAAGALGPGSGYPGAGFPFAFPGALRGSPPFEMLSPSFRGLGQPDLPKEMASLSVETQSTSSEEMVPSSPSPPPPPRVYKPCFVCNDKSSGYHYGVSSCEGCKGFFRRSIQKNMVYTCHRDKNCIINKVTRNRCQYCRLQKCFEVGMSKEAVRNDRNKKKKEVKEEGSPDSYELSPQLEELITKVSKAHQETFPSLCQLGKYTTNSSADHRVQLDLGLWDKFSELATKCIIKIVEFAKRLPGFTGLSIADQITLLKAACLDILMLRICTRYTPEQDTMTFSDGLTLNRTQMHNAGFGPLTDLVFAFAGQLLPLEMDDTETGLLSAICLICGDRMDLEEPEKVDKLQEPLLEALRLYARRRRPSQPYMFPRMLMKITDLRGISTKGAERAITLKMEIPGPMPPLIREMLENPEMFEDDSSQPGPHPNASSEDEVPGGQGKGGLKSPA

| Activity [1] | Activity [2] | EC50 [3] [nM] | EC50 [4] [nM] | Activity [6] | EC50 [7] [nM] | Activity [8] | max activation [10] [%] | EC50 [11] [nM] | EC50 [12] [nM] | Activity [13] | max activation [14] [%] | EC50 [15] [nM] | remaining at 1 h, 10 µM [16] [%] | EC50 [17] [nM] | max activation [18] [%] | SMILES | Activity [5] | Activity (NHDF [9]) | Activity (NHDF [19]) |
| --- | --- | --- | --- | --- | --- | --- | --- | --- | --- | --- | --- | --- | --- | --- | --- | --- | --- | --- | --- |
| inactive | inactive | 400 | 437 | Active | 500 | inactive | 12 | 887 | 2.2 | inactive | 29 | 107 | 80 | 197 | 67 | CCCCCCC(Sc1nc2ccc(NS(=O)(=O)c3ccc(Cl)cc3Cl)cc2s1)C(=O)O (configuration not stated) | Not Active | Non-Toxic |  |
|  |  |  | 121 | Active |  |  |  | 116 |  |  |  |  |  |  |  | CN(CCOc1ccc(CC2SC(=O)NC2=O)cc1)c1ccccn1 (configuration not stated) [ROSIGLITAZONE] |  |  | Toxic |
